According to ChEMBL document CHEMBL1137633, “2,N6-disubstituted adenosine analogs with antitrypanosomal and antimalarial activities” (Antimicrob Agents Chemother, 2007):
Calls of active or inactive are those of the source. The calls are words filed in the database; no cut-off is given here.

Experiments:
Trypanosoma cruzi = assay: Trypanocidal activity against Trypanosoma cruzi Tulahuen C4 trypomastigotes infected in mouse macrophage by reporter dye assay; assay type: functional, organism-based
Leishmania donovani = assay: Antileishmanial activity against Leishmania donovani MHOMET-67/L82 amastigotes infected in mouse macrophage by reporter dye assay; assay type: functional, organism-based
[1] = tested on: Trypanosoma brucei rhodesiense; assay: Trypanocidal activity against Trypanosoma brucei rhodesiense STIB 900 […] by reporter dye assay; assay type: functional, organism-based
Plasmodium falciparum = assay: Antiplasmodial activity against chloroquine and pyrimethamine-resistant Plasmodium falciparum K1 […] by reporter dye assay; assay type: functional, organism-based
L6 = assay: Cytotoxicity against rat L6 cells; assay type: cell-based
[2] = Cytotoxicity against HEK293T cells after 16 hrs by alamar blue staining; assay type: cell-based; settings: Homo sapiens, HEK-293T
In short: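 HEK 293T cells were seeded at 3×10^4/well in DMEM with 10% newborn bovine serum, 2 mM L-glutamax and 1% penicillin-streptomycin, and left to adhere for 3 h at 37°C under 5% CO2. Medium with serial drug dilutions (500 to 0.24 μM in the added medium) was then given for 16 h. Resazurin followed for a further 24 h, read by fluorescence (ex 530/em 590 nm). IC50 values came from ≥3 independent experiments.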

[3] = tested on: Trypanosoma brucei brucei; assay: Inhibition of Trypanosoma brucei brucei 427 P1 transporter-mediated [3H]adenosine uptake by fluid scintillation counting in presence of 100 uM adenine
[4] = Inhibition of Trypanosoma brucei brucei 427 P2 transporter-mediated [3H]adenosine uptake by fluid scintillation counting in presence of 100 uM inosine

Compound | IC50 (Trypanosoma cruzi) [µM] | IC50 (Leishmania donovani) [µM] | IC50 [1] [µM] | IC50 (Plasmodium falciparum) [µM] | IC50 (L6) [µM] | IC50 [2] [µM] | inhibition [3] | Ki [4] [µM]
COc1nc(Nc2ccccc2)c2ncn([C@@H]3O[C@H](CO)[C@@H](O)[C@H]3O)c2n1 | < 30 | < 30 | 83.3 | > 10 |  |  |  | 
CCCCCNc1nc(NCCCCC)c2ncn([C@@H]3O[C@H](CO)[C@@H](O)[C@H]3O)c2n1 | < 30 | < 30 | 6.47 | > 10 | > 200 |  |  | 
OC[C@H]1O[C@@H](n2cnc3c(NC4CCCCC4)nc(NC4CCCCC4)nc32)[C@H](O)[C@@H]1O |  |  | 7.26 | 9.62 |  |  |  | 
CCCNc1nc(NCCc2ccccc2)c2ncn([C@@H]3O[C@H](CO)[C@@H](O)[C@H]3O)c2n1 | < 30 | < 30 | 14.2 | > 10 | > 200 |  |  | 
OC[C@H]1O[C@@H](n2cnc3c(NCCC(c4ccccc4)c4ccccc4)nc(NCCc4cnc[nH]4)nc32)[C@H](O)[C@@H]1O | < 30 | < 30 | 71.5 | 8.17 |  |  |  | 
OC[C@H]1O[C@@H](n2cnc3c(Nc4ccccc4)nc(NCCOCc4ccccc4)nc32)[C@H](O)[C@@H]1O | < 30 | < 30 | 8.43 | 7.38 | 53.8 |  |  | 
OC[C@H]1O[C@@H](n2cnc3c(Nc4ccccc4)nc(NCCC4CNc5ccccc54)nc32)[C@H](O)[C@@H]1O (some centres undefined) | < 30 | < 30 | 18.8 | 5.55 | 13.2 |  |  | 
CCN(CC)CCCC(C)Nc1ccnc2cc(Cl)ccc12 (centres undefined) [CHLOROQUINE] | < 30 | < 30 |  |  |  |  |  | 
COc1nc(NCCC(c2ccccc2)c2ccccc2)c2ncn([C@@H]3O[C@H](CO)[C@@H](O)[C@H]3O)c2n1 | < 30 | < 30 | 36 | > 10 |  |  |  | 
OC[C@H]1O[C@@H](n2cnc3c(NCCC(c4ccccc4)c4ccccc4)nc(NCc4cccc5ccccc45)nc32)[C@H](O)[C@@H]1O |  |  | 17.3 | 1.56 |  |  |  | 
OC[C@H]1O[C@@H](n2cnc3c(NCCC(c4ccccc4)c4ccccc4)nc(NC4CCCC4)nc32)[C@H](O)[C@@H]1O | < 30 | < 30 | 8 | 3.28 |  |  |  | 
OC[C@H]1O[C@@H](n2cnc3c(NCc4cccc(I)c4)nc(NCCc4cnc[nH]4)nc32)[C@H](O)[C@@H]1O | < 30 | < 30 | 42.9 | > 10 |  |  |  | 
OC[C@H]1O[C@@H](n2cnc3c(N4CCCCC4)nc(NC4CCCC4)nc32)[C@H](O)[C@@H]1O |  |  | 11.2 | > 10 |  |  |  | 
OC[C@H]1O[C@@H](n2cnc3c(NC4CC4)nc(NC4CCCC4)nc32)[C@H](O)[C@@H]1O |  |  | 1.84 | > 10 |  | > 500 |  | 
OC[C@H]1O[C@@H](n2cnc3c(NCCC4CNc5ccccc54)nc(NCCC4CNc5ccccc54)nc32)[C@H](O)[C@@H]1O (some centres undefined) |  |  | 26.5 | 2.46 |  |  |  | 
OC(c1cc(C(F)(F)F)nc2c(C(F)(F)F)cccc12)C1CCCCN1 (centres undefined) [MEFLOQUINE] | < 30 | < 30 |  |  | 4.76 |  |  | 
OC[C@H]1O[C@@H](n2cnc3c(NCc4cccc(I)c4)nc(NCCOCc4ccccc4)nc32)[C@H](O)[C@@H]1O | < 30 | < 30 | 27 | > 10 |  |  |  | 
OC[C@H]1O[C@@H](n2cnc3c(Nc4ccccc4)nc(NCCc4cnc[nH]4)nc32)[C@H](O)[C@@H]1O | < 30 | < 30 | 76.3 | > 10 |  |  |  | 
OC[C@H]1O[C@@H](n2cnc3c(NC4CC4)nc(NC4CC4)nc32)[C@H](O)[C@@H]1O |  |  | 172 | > 10 |  |  |  | 
CCCCNc1nc(NC2CCCC2)nc2c1ncn2[C@@H]1O[C@H](CO)[C@@H](O)[C@H]1O |  |  | 0.64 | > 10 |  | > 500 | inactive | 9
OC[C@H]1O[C@@H](n2cnc3c(NCc4cccc(I)c4)nc(NC4CCCC4)nc32)[C@H](O)[C@@H]1O | < 30 | < 30 | 5.44 | > 10 | 51.7 |  |  | 
OC[C@H]1O[C@@H](n2cnc3c(NC4CCCCCC4)nc(NC4CCCC4)nc32)[C@H](O)[C@@H]1O |  |  | 0.71 | 8.95 |  | > 500 |  | 
OC[C@H]1O[C@@H](n2cnc3c(NC4CCCC4)nc(NCCC4CNc5ccccc54)nc32)[C@H](O)[C@@H]1O (some centres undefined) | < 30 | < 30 | 20.8 | > 10 | 48.4 |  |  | 
